Screening data: PubChem, Johns Hopkins Ion Channel Center
In the library only some 3.5% were active in any assay of this set; here they are far more common.
MrgX1 ag – human MrgX1 receptor agonism, primary screen | Q96LB2 | MrgX1-HEK293 cells, Fluo-4 calcium fluorescence, agonist mode; stronger effect = higher value | B-score at 10 µM | 310,000 compounds, 0.44% hits | AID 588627;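 active = calcium response B-score plate-corrected fluorescence ratio at least 3 library SD, with starting fluorescence B-score inside 5 SD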
Target sequence (Q96LB2 whole entry, looked up): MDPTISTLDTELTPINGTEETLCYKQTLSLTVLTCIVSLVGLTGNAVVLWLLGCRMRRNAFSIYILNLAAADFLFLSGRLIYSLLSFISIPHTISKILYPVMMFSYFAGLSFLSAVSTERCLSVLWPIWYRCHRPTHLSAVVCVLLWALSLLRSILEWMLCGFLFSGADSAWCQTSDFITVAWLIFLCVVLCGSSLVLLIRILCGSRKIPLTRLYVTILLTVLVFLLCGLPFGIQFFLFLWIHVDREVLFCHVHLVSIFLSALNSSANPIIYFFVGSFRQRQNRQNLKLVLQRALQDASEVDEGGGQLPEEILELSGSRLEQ
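Test system: HEK293 cells stably expressing human MrgX1 receptor; Input: fifteen thousand cells per well; Dosing: compound delivered in addition one of three; Schedule: overnight seeding, then 1 h dark dye loading; Technique: Fluo-4 NW calcium fluorescence; Measure: B-scored fluorescence response ratio; Controls: positive and negative controls per plate.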
MrgX1 antag – antagonists of human MrgX1 receptor; MRGX1-HEK293 calcium flux, Fluo-4, BAM8-22 antagonism; stronger effect = lower value; B-score at 10 µM; 310,000 compounds, 1.3% hits;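 active = calcium-response B-score plate-corrected more than 3 library SD below zero, starting fluorescence within 5 deviations, no agonist response on first addition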;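 note: peak minus trough fluorescence over baseline after final BAM8-22 challenge near maximal dose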
RGS4 pot – potentiators or activators of RGS4 | 310,000 compounds, 0.92% hits | B-score at 10 µM | HEK293 M3R/inducible RGS4, carbachol calcium flux Fluo4; stronger effect = lower value;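 active = B-score of the integrated calcium signal more than 4 SD below the library mean, with starting fluorescence not abnormally high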;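 note: negative B-score means reduced calcium response which marks RGS4 activation or potentiation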
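Detection: kinetic calcium fluorescence imaging with Fluo4-AM dye, 2 µM / Material: HEK293 cells with stable M3R and inducible RGS4 / Schedule: recording 10 s baseline at 1 Hz, 100 s post-agonist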
RGS4 inh – inhibitors of human RGS4; B-score at 10 µM; 310,000 compounds, 0.45% hits; P49798; AID 463165; HEK293 M3R/RGS4 inducible, Fluo-4 calcium flux; stronger effect = higher value; triggered by carbachol at its EC20;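 active = B-score, a plate-corrected calcium signal, over three deviations above library mean, with baseline fluorescence within five deviations of library mean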;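 note: RGS4 expression induced by doxycycline in cells with stable M3 receptor; B-score is computed from the integrated fluorescence ratio over baseline after carbachol; higher B-score means a larger calcium signal and so more RGS4 inhibition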
Target sequence (P49798 whole entry, looked up): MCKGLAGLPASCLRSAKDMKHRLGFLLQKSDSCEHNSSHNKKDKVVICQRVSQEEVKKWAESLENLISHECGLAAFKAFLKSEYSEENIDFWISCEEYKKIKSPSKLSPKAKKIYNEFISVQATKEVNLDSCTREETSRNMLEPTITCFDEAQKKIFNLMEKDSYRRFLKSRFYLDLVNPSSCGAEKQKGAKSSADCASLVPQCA
MrgX1 PAM – human MrgX1 positive allosteric modulation, primary screen; B-score at 10 µM; AID 588675; MrgX1-HEK293, Fluo-4 calcium flux, FDSS; stronger effect = higher value; 310,000 compounds, 0.63% hits;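 active = plate-corrected calcium response at least 3 library SD above typical, normal starting fluorescence, not activating the receptor alone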;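 note: compound read alongside a low EC10 to EC30 dose of BAM8-22 agonist; peak minus trough fluorescence over baseline measured at the second addition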
A number is an active result; - = inactive; . = no result shown.

SMILES	MrgX1 ag	MrgX1 antag	RGS4 pot	RGS4 inh	MrgX1 PAM
CC(=O)N1c2ccccc2C2(C)C(C1(C)C)C2(Cl)Cl (configuration not stated)	-	-	-	-	-
COc1ccc(NS(=O)(=O)c2cccc(C(=O)NCC(c3ccccc3)N(C)C)c2)cc1 (configuration not stated)	-	-5	-	-	-
CC(=O)NC(NC(=S)Nc1ccc(N=Nc2ccccc2C)cc1C)C(Cl)(Cl)Cl (configuration not stated)	-	-4.6	-	-	-
Cc1ccc(C)c(NC(=S)NC(NC(=O)Cc2cccc3ccccc23)C(Cl)(Cl)Cl)c1 (configuration not stated)	-	-9.1	-	-	-
CN(C(=O)COC(=O)c1cccc(S(=O)(=O)N2CCCCCC2)c1)C1CCS(=O)(=O)C1 (configuration not stated)	-	-	-	-	-
CCN(CC)CCOC(=O)C1(c2ccccc2)CCOCC1	-	-	-6.99	-	-
CSc1sccc1/C=C(/C#N)C(=O)c1ccco1	37	-	-	-	-
Cc1ccc(/C=N/NC(=O)c2cccc(S(=O)(=O)Nc3ccccc3Cl)c2)o1	-	-	-	-	13
c1nc(N2CCOCC2)c2c3c(sc2n1)CCCC3	-	-	-	-	-
COc1ccc(S(=O)(=O)Cc2ccc(C(=O)N3CCN(c4cc(Cl)ccc4C)CC3)o2)cc1	-	-	-8.17	-	-
Cn1c(=O)c2c(ncn2CC(=O)OCC(=O)c2ccc(F)c(F)c2)n(C)c1=O	-	-	-	-	-
Cc1ccccc1OCC(=O)Nc1ccc(N2CCN(C)CC2)c(Cl)c1	-	-	-7.9	-	-
COc1ccc(CNc2ncnc3c2[nH]c2ccccc23)cc1	-	-	-	-	-
COc1ccccc1N(CC(=O)NCCSCc1ccccc1)S(C)(=O)=O	-	-	-	-	-
CCCNC(=O)C12CCC(C)(c3nc4cc(C)c(C)cc4nc31)C2(C)C (configuration not stated)	-	-	-	-	-
CCOC(=O)C(C)/C(C)=N\Nc1ccc([N+](=O)[O-])cc1[N+](=O)[O-] (configuration not stated)	-	-	-	-	-
O=C(Oc1ccc(/C=N/O)cc1)c1ccccc1Cl	-	-	-	-	16
O=C(O)c1ccc(N2CCc3ccccc32)c([N+](=O)[O-])c1	-	-	-	-	-
CCOC(=O)c1c(N2C(=O)Nc3cc(Cl)c(Cl)cc3N2O)sc2c1CCCCC2	50	-	.	.	-
Cc1cccc(NC(=O)CSCC(=O)N2CCN(Cc3ccc4c(c3)OCO4)CC2)c1	-	-	-	-	-
c1cncc(CNc2nc(-c3cccnc3)nc3ccccc23)c1	-	-	-	-	-
COc1cccc(NC(=O)c2nc(SC)ncc2Cl)c1	-	-	-	-	-
O=c1c2ccccc2nc2c3ccccc3c3nncn3n12	.	.	-	-	.
O=C(OCC1OC(n2ncc(=O)[nH]c2=O)C(OC(=O)c2ccccc2)C1OC(=O)c1ccccc1)c1ccccc1 (configuration not stated)	-	-	-7.2	-	-
COc1cc(OC)cc(C(=O)NC2CCCN(Cc3ccc(Cl)cc3)C2)c1 (configuration not stated)	-	-	-	-	-
SMILES	MrgX1 ag	MrgX1 antag	RGS4 pot	RGS4 inh	MrgX1 PAM
OCCC1CN(Cc2cc(F)ccc2F)CCN1CCCc1ccccc1 (configuration not stated)	-	-	-	-	-
COc1ccc(CCNC(=O)CN(c2cc([N+](=O)[O-])ccc2OC)S(C)(=O)=O)cc1	-	-5.06	-	-	-
CC(C)(Oc1ccc(Cl)cc1)C(=O)NC1CCN(Cc2ccccc2)CC1	-	-	-7	-	-
Cn1cnc(S(=O)(=O)Nc2ccc(OC(F)F)cc2)c1	-	-	-	-	-
C/C(=C\C(=O)c1ccc(Cl)s1)N(C)C	-	-	-	-	9.2
Fc1ccc(C2C3=C(Nc4ncnn42)c2ccccc2OC3c2ccncc2)cc1 (configuration not stated)	-	-	-	-	-
CCCCCCCC(=O)NNC(=O)Cc1ccccc1	-	-6.9	-	-	-
Cc1ccc(-n2cc(CN3CCCN(C=O)CC3)c(-c3ccc(F)cc3)n2)cc1	-	-	-	-	11
COC(=O)Nc1c(-c2ccccc2)nc2ccc(C)cn12	-	-	-	-	-
Cc1cccc(NC(=O)C23CCC(C)(/C(=N/O)C2)C3(C)C)c1 (configuration not stated)	-	-5.8	-	-	-
COCc1ccc(C(=O)N(C)CC2CCCN(CCc3ccc(OC)cc3)C2)o1 (configuration not stated)	-	-	-7.5	-	-
OC1CCC(NC(=S)Nc2ccc(SC(F)F)cc2)CC1 (configuration not stated)	-	-	-	-	-
Cc1ccc(NC2CCCN(C(=O)C3CCCCC3)C2)cc1C (configuration not stated)	-	-	-	-	-
Cn1cc(C(c2ccccc2OCC(=O)O)c2cn(C)c3ccccc23)c2ccccc21	-	-	-	-	-
C=CCNC(=O)C(=O)c1c(-c2ccccc2)[nH]c2ccccc12	-	-	-	-	-
O=C(C1CCC(Cn2c(=S)[nH]c3ccccc3c2=O)CC1)N1CCN(c2ccccc2)CC1 (configuration not stated)	-	-	-	5.4	-
Cc1c(NC(=O)c2cc(-c3cccs3)nc3ccccc23)c(=O)n(-c2ccccc2)n1C	-	-	-	-	-
CC1CC1C(=O)N(C)CC(=O)Nc1cccc(F)c1 (configuration not stated)	-	-	-	-	-
Cc1c(O)ccc(/C=N/Nc2nc(-c3cccnc3)nc3ccccc23)c1O	-	-	-8.1	-	-
O=C(Nc1ccc(-c2nc3ccccc3s2)c(OC(=O)c2ccccc2)c1)c1ccccc1	-	-4.8	-	-	-
O=C(Nc1ncc(S(=O)(=O)c2ccc([N+](=O)[O-])cc2)s1)c1cccc2ccccc12	-	-	-7.7	-	-
O=C(NCC(c1ccco1)N1CCN(c2ccccc2F)CC1)C(=O)NC1CCCC1 (configuration not stated)	-	-	-	-	-
COc1ccccc1-c1nnn(CC#N)n1	-	-7.5	-	-	-
O=[N+]([O-])c1ccc(N/N=C/c2cn(-c3ccccc3)nc2-c2ccccc2)cc1	-	-4.5	-	-	-
CCOc1ccc(Nc2nc(NCC3CCCO3)c3ccccc3n2)cc1 (configuration not stated)	-	-5.9	-7.2	-	-
N/C(=N\OC(=O)c1cccnc1)c1ccc(Cl)cc1Cl	-	-4.6	-	-	-
COCCNC(=O)CN(C(=O)CCC(=O)Nc1ccccn1)c1ccc(C)c(C)c1	-	-	-	-	-
C=CCOc1ccccc1CN1CCCN(C)CC1	-	-	-	-	-
O=C1/C(=C\c2ccncc2)CCc2ccccc21	-	-	-	-	-
